# Compound activity (PubChem BioAssay)
# Tn6 DDE FP – DD(E)-Tn6 binding inhibition, primary FP screen; P02675; Fibrin DD(E) TRITC-Tn6 fluorescence polarization displacement; inhibition, % at 8.3 µM; hit rate 0.21% among 370,000; AID 720509;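 active = inhibition above a per-campaign cutoff: mean of compounds within control limits plus 3 SD, cut at about 15% in these data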;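 also: 0% = median of all compound wells on the plate and 100% = blocking peptide control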
# TCR CD3 inh – human TCR-CD3 binding inhibition. inhibition, % at 9.4 µM. TAMRA-labeled TCR probe fluorescence, biochemical. hit rate 0.37% among 360,000; in the data active = inhibition above about 19%;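 also: recombinant mutant TCR 2C K166C tagged with TAMRA read by polarization; 0% = receptor in buffer alone and 100% = receptor with positive control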
# HTRA1 inh – HTRA1 (human) protease inhibition. Q92743. recombinant HTRA1, FP-rhodamine activity-based probe, fluorescence polarization. inhibition, % at 5.96 µM. hit rate 0.5% among 340,000. AID 504803; in the data active = inhibition above about 36%;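 also: 0% = enzyme with DMSO and 100% = wells lacking enzyme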
# Tn7 DDE FP – DD(E)-Tn7 binding inhibition, primary FP screen | P02675 | AID 720508 | FP displacement of FITC-Tn7 peptide from fibrin DD(E); 0% = median of compound wells per plate | inhibition, % at 8.3 µM | hit rate 0.13% among 370,000;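 active = inhibition above the mean of compounds falling within the control limits plus 3 SD of them, cut at about 14% in these data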;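 also: 0% = plate median of compound wells and 100% = 10 µM Aha-Tn7 peptide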
#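 Test system – human fibrin DD(E) · Times – 10 min preincubation, 3 h with tracer, room temperature · Detection – fluorescence polarization of the labelled Tn7 tracer · Measure – percent inhibition normalized to high-control wells · Benchmarks – high control wells with 10 µM unlabelled Aha-Tn7 peptide (full inhibition) · Repeats – singlicate testing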
# SIAE inh – inhibitors of human sialic acid acetylesterase SIAE | SIAE FP-Rh probe binding, fluorescence polarization | hit rate 0.69% among 370,000 | AID 1053197 | inhibition, % at 9.66 µM;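 active = inhibition above a cutoff: mean of compounds within the control limits plus 3 SD of those, cut at about 17% in these data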;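 also: 0% = plate median of compound wells and 100% = probe without SIAE protein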
# ABHD4 inh – inhibits mouse alpha/beta hydrolase domain 4; Q8VD66; inhibition, % at 8.92 µM; hit rate 0.54% among 370,000; purified mABHD4, FP-Rh probe fluorescence polarization;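 active = inhibition exceeding the mean over every tested compound plus 3 SD, cut at about 30% in these data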;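 also: 0% = plate median of compound wells and 100% = S159A mutant with DMSO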
# Target sequence (Q8VD66 whole entry, looked up, the tested form may be a part): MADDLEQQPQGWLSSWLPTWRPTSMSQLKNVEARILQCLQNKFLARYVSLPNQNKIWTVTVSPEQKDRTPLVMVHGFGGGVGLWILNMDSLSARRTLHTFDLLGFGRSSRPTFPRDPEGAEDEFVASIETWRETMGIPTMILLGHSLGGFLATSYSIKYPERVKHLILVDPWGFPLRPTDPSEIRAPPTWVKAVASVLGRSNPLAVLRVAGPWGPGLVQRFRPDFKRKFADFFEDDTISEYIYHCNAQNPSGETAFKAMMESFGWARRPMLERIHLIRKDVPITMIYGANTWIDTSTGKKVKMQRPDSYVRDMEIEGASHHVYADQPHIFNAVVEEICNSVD
#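 Test system: mABHD4 protein | Buffer or medium: HEPES pH 7.0 buffer, 150 mM NaCl, 0.01% Pluronic F-127 | Probe or stimulus: FP-Rh fluorescent activity-based probe, added after compound pre-incubation | Timing: Pre-incubation 45 min, probe exposure 60 min, at 25 °C | Technique: Fluorescence polarization, excitation 525 nm, emission 598 nm, BODIPY TMR filters | Repeats: Single well per compound (singlicate)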
# * marks the source's active call; other numbers are inactive results; · = no result given; + = active, no number. This is a sample that favours compounds with a hit; in the whole collection about 1.8% have one here.
SMILES,Tn6 DDE FP,TCR CD3 inh,HTRA1 inh,Tn7 DDE FP,SIAE inh,ABHD4 inh
COc1ccc(Nc2nc(-c3cccs3)cs2)c(OC)c1,-15,-10,18,-6,10,6
O=C1c2ccccc2C(=O)N1/N=C/c1ccc(O)c(O)c1O,·,·,44*,·,·,·
O=C(NCc1ccc(Cl)cc1)c1cc2c(s1)CS(=O)(=O)C2,-12,7,-18,1,-12,4
Cc1ccc(NC2=C/C(=N\S(=O)(=O)c3cccs3)c3ccccc3C2=O)c(C)c1,·,·,53*,·,·,·
C[C@@]12C(=O)Nc3cc(F)ccc3C(=O)N1[C@H]1c3ccccc3OC[C@@H]1[C@@H]2c1ccccc1,·,·,-49,·,·,·
Cc1ccc(S(=O)(=O)c2cc(Nc3ccccc3)ccc2O)cc1,-3,2,16,-1,13,19
O=C(/C=C/c1ccccc1)NC(=S)NNC(=O)c1cccnc1,2,9,7,0,8,21
COc1cccc(C2NC(CCSC)(C(=O)O)C3C(=O)N(C(C)C)C(=O)C23)c1O (stereo not drawn),-3,-1,-5,-3,21*,-2
O=C(c1ccccc1)C1(c2ccccc2)OC1c1ccccc1 (stereo not drawn),8,-5,-17,-1,16,-12
O=C(O)c1ccc2c(c1)C(=O)/C(=C/c1ccccc1)C2=O,-10,5,7,6,-7,31*
CCCC[C@@H]1CC2=C(C(=O)OC(C)(C)O2)[C@@H](c2ccc(Cl)cc2)O1,3,4,·,-1,-7,-5
CC(C)C(C(=O)O)N1C(=O)/C(=C/C=C/c2ccco2)SC1=S (stereo not drawn),·,·,31,·,·,·
O=c1ccc2cc3c4c(c2o1)CCCN4CCC3,7,6,12,23*,4,16
C/C(=N\OCc1nc2ccccc2c(=O)n1/N=C/c1cc([N+](=O)[O-])ccc1O)c1ccccc1,-8,23*,30,3,-11,3
CCOC(=O)CSc1nc2sc3c(c2c(=O)n1-c1ccccc1)CCN(C(C)C)C3,19*,-4,-3,4,-5,-6
CCc1ccc(N(CC(=O)NC(C)(C)C)C(=O)CCC(=O)Nc2ccccn2)cc1,3,4,8,1,2,-1
COc1ccc(NC(=O)N(C)C[C@H]2Oc3ccc(NC(=O)Nc4c(C)noc4C)cc3C(=O)N([C@H](C)CO)C[C@@H]2C)cc1,3,-2,3,-3,3,4
O=C(N1CCN(c2ccccn2)CC1)C(Cl)(Cl)Cl,8,1,-4,-6,-1,-3
CC(=O)NC(Cc1cc(C)ccc1C)C(=O)N1CCN(C(=O)Nc2ccc(C(C)=O)cc2)CC1 (stereo not drawn),8,-6,0,15*,-3,-1
CS(=O)c1ccccc1O (stereo not drawn),2,1,-1,-1,2,3
COc1ccccc1N1CSC2=C(C#N)C(c3ccc(SC)cc3)CC(=O)N2C1 (stereo not drawn),2,6,1,-2,-17,31*
CC(C)C1N=C2c3ccccc3N=C(SCc3cc(=O)n4cc(Cl)ccc4n3)N2C1=O (stereo not drawn),7,-7,-4,7,19*,3
CCCCNC(=O)C[C@H]1C[C@@]2(C(=O)OC)C(=C[C@H](COCc3ccccc3)O[C@@H]2C)N(Cc2ccc3c(c2)OCO3)C1=O,2,0,·,3,3,-2
COCCNC(=O)c1cccc(OC2CCN(Cc3ccc(C(C)C)cc3)CC2)c1,1,1,-4,1,-1,5
Nc1cccc(N2C(=O)c3cccc4c(N)ccc(c34)C2=O)c1,1,14,15,30*,5,19
SMILES,Tn6 DDE FP,TCR CD3 inh,HTRA1 inh,Tn7 DDE FP,SIAE inh,ABHD4 inh
COc1cc(/C=N/NC(=O)COc2cccc(F)c2)ccc1OS(=O)(=O)c1ccc(C)cc1,-2,6,-75,-1,-31,-33
COc1ccccc1-c1nnc2n1N=C(c1ccc(O)c(O)c1)CS2,·,·,43*,·,·,·
CC(C)(C)N1C(=O)Cc2c1nc(N)c1c(N)nc(N3CCCCC3CO)c(C#N)c21 (stereo not drawn),·,·,56*,·,·,·
CCN(CC)c1ccc2cc(NC(=O)CCC(=O)O)c(=O)oc2c1,44*,16,19,10,9,58*
CCCCC(=O)NC(c1ccc(OC)cc1)c1ccc2cccnc2c1O (stereo not drawn),0,5,18,9,8,4
Cc1ccc(-n2c(Cc3cccs3)nnc2SCC(=O)Nc2ccccc2-c2ccccc2)cc1,-3,·,·,-2,-3,-1
CCCc1c(C(=O)N/N=C(\C)c2ccccc2O)nnn1-c1nonc1N,0,6,21,9,3,6
COc1ccc(NC2c3ncccc3C(=O)N2Cc2ccccc2)c(OC)c1 (stereo not drawn),-9,-4,2,8,+,7
Oc1ccc(N=C/C=C/c2cccc(Br)c2)cc1-c1nc2ccccc2s1,·,·,44*,·,·,·
O=S(=O)(Nc1ccc(O)c2ccccc12)c1cccs1,-2,4,24,-6,5,46*
CCOc1ccccc1-n1c(=S)sc2c(=O)n(-c3ccccc3)c(=S)[nH]c21,2,6,-3,-7,19*,1
CCN(CC)c1ccc(NC2CC(=O)N(CCc3ccc(OC)cc3)C2=O)cc1 (stereo not drawn),5,6,54*,-2,10,29
Cc1c(C(=O)O)c(O)cc2c1C(=O)c1c(O)c([C@@H]3O[C@H](CO)[C@@H](O)[C@H](O)[C@H]3O)c(O)c(O)c1C2=O,18*,13,-1,7,-11,6
C=CC(C)(C)c1c(O)c(CC=C(C)C)c(O)c2c(=O)c3ccc(O)c(O)c3oc12,·,·,37*,·,·,·
CCCc1cc(C(=O)OCC(=O)NCCc2ccccc2)sc1C,1,11,-11,-2,7,-2
CCOc1cc(C2Nc3cccc4cccc(c34)N2)ccc1O,·,·,37*,·,·,·
CCOC(=O)NC1(Nc2cccc(Cl)c2)Oc2ccccc2O1,6,6,21,2,12,32*
Cc1cccc2c1NC(=O)/C2=C\C(=O)c1cccs1,-3,6,-4,-3,5,13
Cc1cccc(CNC(=S)OCCN2CCCC23CCC(c2ccccc2)CC3)c1 (stereo not drawn),-1,·,·,-1,-1,7
Nc1cccc2c(O)cc(S(=O)(=O)O)cc12,·,·,31,·,·,·
CC(C)n1nnnc1C1c2ccccc2OCC(=O)N1Cc1cccc(C(F)(F)F)c1 (stereo not drawn),-2,·,·,4,-1,1
